According to ChEMBL document CHEMBL4425169 (ACS Med Chem Lett, 2016):
Calls of active or inactive are those of the source. The rule behind the calls is not given here.

Key:
[1] = Cardiotoxicity in vagotomized cardiovascular dog model assessed as effect on mean arterial pressure at plasma concentration <= 11.6 uM at 1 to 7 mg/kg, iv administered during three sequential 30 min periods; type: toxicity, organism-based, Canis lupus familiaris; conditions: in vivo, 0.5 h
Method in brief: (§1)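 Anesthetized, vagotomized dogs received IV infusions over sequential periods at 1, 2 and 7 mg/kg (10 mg/kg cumulative). Heart rate, mean arterial pressure and ECG intervals (PR, QRS, QT/QTc) were recorded predose and during each infusion period. Plasma concentrations were measured.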

[2] = Drug metabolism in monkey hepatocytes assessed as lactone hydrolysis at 1 uM measured at 120 mins; type: ADME, cell-based, Macaca mulatta, Hepatocyte; conditions: rhesus monkey, read-out: Drug metabolism
[3] = Oral bioavailability in rat at 2 mg/kg; type: ADME, organism-based; conditions: in vivo
Method in brief: (§2)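 Rats dosed once at 1 mg/kg IV and, separately, 2 mg/kg PO, with n = 3. Derived parameters were plasma clearance, Vdss, dose-normalized oral AUC (μM·h·kg/mg), half-life, and oral bioavailability (F%).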

[4] = Drug metabolism in bile duct cannulated rat assessed as glucuronidation; type: ADME
Rattus norvegicus [5] = experiment: Diuretic activity in Sprague-Dawley rat at 10 mg/kg via oral gavage administered 30 mins prior to void induction by loading saline measured upto 4 hrs relative to vehicle treated control; type: functional
Method in brief: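 Acute 4 h study in Sprague-Dawley rats after oral dosing, n = 5 per group. Urine volume and sodium and potassium excretion were expressed as fold increase over vehicle-treated animals. Significance was tested versus vehicle (p < 0.05 or p < 0.01).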

[6] = Drug metabolism in bile duct cannulated rat assessed as CYP3A4-mediated oxidative metabolite formation; type: ADME
Cytochrome P450 3A4 = Cytochrome P450 3A4 (Homo sapiens, UniProt P08684); experiment: Reversible inhibition of human CYP3A4; type: ADME
Sequence of Cytochrome P450 3A4 (P08684 whole entry): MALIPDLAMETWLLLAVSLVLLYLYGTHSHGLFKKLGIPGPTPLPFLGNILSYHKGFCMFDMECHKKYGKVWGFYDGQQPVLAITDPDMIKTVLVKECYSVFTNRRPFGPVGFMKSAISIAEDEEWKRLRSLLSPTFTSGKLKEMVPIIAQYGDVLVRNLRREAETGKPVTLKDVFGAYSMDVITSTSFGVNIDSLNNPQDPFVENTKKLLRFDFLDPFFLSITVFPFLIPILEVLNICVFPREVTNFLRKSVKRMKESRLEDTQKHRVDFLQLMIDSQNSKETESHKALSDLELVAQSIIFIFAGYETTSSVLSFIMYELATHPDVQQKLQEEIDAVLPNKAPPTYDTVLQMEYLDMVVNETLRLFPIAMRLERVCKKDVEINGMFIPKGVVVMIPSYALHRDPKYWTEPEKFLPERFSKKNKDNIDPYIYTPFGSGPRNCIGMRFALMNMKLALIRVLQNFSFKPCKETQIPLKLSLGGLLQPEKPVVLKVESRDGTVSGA

[7] = Drug metabolism in rat hepatocytes assessed as oxidation at 1 uM measured at 120 mins; type: ADME, cell-based, Hepatocyte; conditions: 2 h
[8] = biological target: T1, Inward rectifier potassium channel 2 (Homo sapiens, UniProt P63252); experiment: Inhibition of Kir2.1 (unknown origin) upto 30 uM
T1 sequence (P63252 whole entry): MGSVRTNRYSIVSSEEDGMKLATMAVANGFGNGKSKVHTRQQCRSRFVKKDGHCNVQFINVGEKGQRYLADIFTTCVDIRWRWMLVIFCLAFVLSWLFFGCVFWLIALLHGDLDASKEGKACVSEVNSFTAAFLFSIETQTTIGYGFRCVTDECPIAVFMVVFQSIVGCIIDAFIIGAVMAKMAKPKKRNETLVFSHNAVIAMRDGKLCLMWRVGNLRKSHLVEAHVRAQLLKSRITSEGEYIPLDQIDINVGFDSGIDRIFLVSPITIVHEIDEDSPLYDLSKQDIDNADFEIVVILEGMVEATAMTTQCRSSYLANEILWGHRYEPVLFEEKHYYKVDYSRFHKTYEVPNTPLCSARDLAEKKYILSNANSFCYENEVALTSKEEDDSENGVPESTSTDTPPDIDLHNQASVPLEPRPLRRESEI

Rattus norvegicus [9] = experiment: Kaliuretic activity in Sprague-Dawley rat at 10 mg/kg via oral gavage administered 30 mins prior to void induction by loading saline measured upto 4 hrs relative to vehicle treated control; type: functional
Method in brief: (§3)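 Acute rat diuresis model in male-unspecified Sprague-Dawley rats, single oral dose, urine collected over 4 h. Urine volume, sodium excretion and potassium excretion expressed as fold increase over vehicle-treated controls; n = 5 per group; significance tested against vehicle.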

[10] = Drug metabolism in rat hepatocytes assessed as lactone hydrolysis at 1 uM measured at 120 mins; type: ADME, cell-based, Hepatocyte; conditions: read-out: Drug metabolism
[11] = Volume of distribution at steady state in rat at 1 mg/kg, iv or 2 mg/kg, po; type: ADME, organism-based; conditions: in vivo, read-out: Vdss; method in brief: as §2
Rattus norvegicus [12] = experiment: Diuretic activity in Sprague-Dawley rat at 1 mg/kg via oral gavage administered 30 mins prior to void induction by loading saline measured upto 4 hrs relative to vehicle treated control; type: functional; method in brief: as §3
[13] = Half life in rat at 1 mg/kg, iv or 2 mg/kg, po; type: ADME, organism-based; conditions: in vivo; method in brief: as §2
Rattus norvegicus [14] = experiment: Natriuretic activity in Sprague-Dawley rat at 1 mg/kg via oral gavage administered 30 mins prior to void induction by loading saline measured upto 4 hrs relative to vehicle treated control; type: functional; method in brief: as §3
[15] = biological target: Voltage-dependent L-type calcium channel subunit alpha-1C (Homo sapiens, UniProt Q13936); experiment: Inhibition of Cav1.2 (unknown origin)
Sequence of Voltage-dependent L-type calcium channel subunit alpha-1C (Q13936 whole entry): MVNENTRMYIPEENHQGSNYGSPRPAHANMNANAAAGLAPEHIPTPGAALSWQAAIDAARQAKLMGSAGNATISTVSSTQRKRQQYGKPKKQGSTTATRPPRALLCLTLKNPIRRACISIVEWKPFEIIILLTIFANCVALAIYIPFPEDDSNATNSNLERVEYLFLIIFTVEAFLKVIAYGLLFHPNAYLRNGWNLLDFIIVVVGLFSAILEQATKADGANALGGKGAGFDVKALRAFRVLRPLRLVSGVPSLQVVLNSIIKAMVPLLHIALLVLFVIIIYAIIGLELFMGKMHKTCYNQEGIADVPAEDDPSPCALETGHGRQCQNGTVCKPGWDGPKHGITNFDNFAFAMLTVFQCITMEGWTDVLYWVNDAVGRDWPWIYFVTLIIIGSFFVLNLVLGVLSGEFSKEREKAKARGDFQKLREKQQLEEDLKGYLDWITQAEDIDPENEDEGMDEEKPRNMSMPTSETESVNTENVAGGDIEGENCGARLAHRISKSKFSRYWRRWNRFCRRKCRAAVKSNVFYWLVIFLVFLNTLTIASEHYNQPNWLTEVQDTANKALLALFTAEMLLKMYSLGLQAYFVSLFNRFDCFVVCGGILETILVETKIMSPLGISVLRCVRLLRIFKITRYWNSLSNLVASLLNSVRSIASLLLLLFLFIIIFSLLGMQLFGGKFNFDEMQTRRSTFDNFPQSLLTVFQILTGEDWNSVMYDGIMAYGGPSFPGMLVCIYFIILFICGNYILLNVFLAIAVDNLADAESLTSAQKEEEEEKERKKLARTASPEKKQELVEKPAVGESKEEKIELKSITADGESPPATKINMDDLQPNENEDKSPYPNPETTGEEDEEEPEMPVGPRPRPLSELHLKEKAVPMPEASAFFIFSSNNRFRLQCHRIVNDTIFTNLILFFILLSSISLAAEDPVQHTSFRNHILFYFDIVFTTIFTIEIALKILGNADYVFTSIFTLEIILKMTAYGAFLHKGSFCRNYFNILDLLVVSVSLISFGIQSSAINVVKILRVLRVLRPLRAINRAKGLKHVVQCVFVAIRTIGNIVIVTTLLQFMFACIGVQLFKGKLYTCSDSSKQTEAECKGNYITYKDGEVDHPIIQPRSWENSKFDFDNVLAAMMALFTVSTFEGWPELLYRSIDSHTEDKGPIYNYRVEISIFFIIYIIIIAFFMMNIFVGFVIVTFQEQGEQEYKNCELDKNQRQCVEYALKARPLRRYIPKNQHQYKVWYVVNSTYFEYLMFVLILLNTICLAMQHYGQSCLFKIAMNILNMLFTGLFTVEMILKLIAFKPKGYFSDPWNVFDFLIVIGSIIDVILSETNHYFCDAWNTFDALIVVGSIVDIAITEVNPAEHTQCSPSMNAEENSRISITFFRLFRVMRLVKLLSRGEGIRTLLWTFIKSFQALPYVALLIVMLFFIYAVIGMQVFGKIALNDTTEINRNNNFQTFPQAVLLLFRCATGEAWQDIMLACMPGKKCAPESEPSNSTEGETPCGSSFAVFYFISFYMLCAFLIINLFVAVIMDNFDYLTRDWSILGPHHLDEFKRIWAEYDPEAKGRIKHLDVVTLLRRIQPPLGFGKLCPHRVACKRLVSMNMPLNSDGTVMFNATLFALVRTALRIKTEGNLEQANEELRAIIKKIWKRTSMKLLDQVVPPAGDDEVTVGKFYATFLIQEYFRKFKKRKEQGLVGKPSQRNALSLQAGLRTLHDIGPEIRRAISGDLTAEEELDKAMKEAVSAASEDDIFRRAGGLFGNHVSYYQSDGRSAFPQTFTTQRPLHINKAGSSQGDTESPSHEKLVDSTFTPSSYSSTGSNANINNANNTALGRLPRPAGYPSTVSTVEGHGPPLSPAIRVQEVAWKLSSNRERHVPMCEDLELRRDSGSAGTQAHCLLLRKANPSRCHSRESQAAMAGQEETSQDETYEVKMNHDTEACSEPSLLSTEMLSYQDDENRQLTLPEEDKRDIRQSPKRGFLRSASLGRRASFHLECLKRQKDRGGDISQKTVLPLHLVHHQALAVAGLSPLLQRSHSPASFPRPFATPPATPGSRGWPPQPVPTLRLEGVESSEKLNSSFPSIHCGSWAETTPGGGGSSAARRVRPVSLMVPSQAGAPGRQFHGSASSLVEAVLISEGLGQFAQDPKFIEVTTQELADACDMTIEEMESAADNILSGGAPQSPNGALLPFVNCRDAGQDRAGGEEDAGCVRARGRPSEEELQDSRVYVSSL

Rattus norvegicus [16] = experiment: Antihypertensive activity in spontaneously hypertensive rat assessed as reduction in systolic blood pressure at 3 mg/kg via oral gavage qd administered for 4 days measured on day 4 by telemetry (reference value: 2.5 +/- 2.2 mmHg); type: functional
[17] = Drug metabolism in human hepatocytes assessed as glucuronidation at 1 uM measured at 120 mins; type: ADME, cell-based, Hepatocyte; conditions: read-out: Drug metabolism
Rattus norvegicus [18] = experiment: Natriuretic activity in Sprague-Dawley rat at 3 mg/kg via oral gavage administered 30 mins prior to void induction by loading saline measured upto 4 hrs relative to vehicle treated control; type: functional
Method in brief: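 Acute 4 h diuresis/natriuresis study in SD rats given a single oral dose, n = 5 per group. Urinary sodium output is expressed as fold increase over vehicle-treated animals, with significance tested against vehicle.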

[19] = Cardiotoxicity in vagotomized cardiovascular dog model assessed as effect on heart rate at plasma concentration <= 11.6 uM at 1 to 7 mg/kg, iv administered during three sequential 30 min periods; type: toxicity, organism-based, Canis lupus familiaris; conditions: in vivo, 0.5 h; method in brief: as §1
Rattus norvegicus [20] = experiment: Antihypertensive activity in spontaneously hypertensive rat assessed as reduction in systolic blood pressure at 1 mg/kg via oral gavage qd administered for 4 days measured on day 4 by telemetry (reference value: 2.5 +/- 2.2 mmHg); type: functional
[21] = Drug metabolism in human hepatocytes assessed as lactone hydrolysis at 1 uM measured at 120 mins; type: ADME, cell-based, Hepatocyte; conditions: read-out: Drug metabolism
Rattus norvegicus [22] = experiment: Kaliuretic activity in Sprague-Dawley rat at 1 mg/kg via oral gavage administered 30 mins prior to void induction by loading saline measured upto 4 hrs relative to vehicle treated control; type: functional; method in brief: as §3
[23] = Half life in human; type: ADME
[24] = Drug metabolism in dog hepatocytes assessed as oxidation at 1 uM measured at 120 mins; type: ADME, cell-based, Canis lupus familiaris, Hepatocyte; conditions: read-out: Drug metabolism
[25] = Drug metabolism in rat hepatocytes assessed as glucuronidation at 1 uM measured at 120 mins; type: ADME, cell-based, Hepatocyte; conditions: read-out: Drug metabolism
Acetylcholinesterase = Acetylcholinesterase (Homo sapiens, UniProt P22303); experiment: Inhibition of ACES (unknown origin)
Sequence of Acetylcholinesterase (P22303 whole entry): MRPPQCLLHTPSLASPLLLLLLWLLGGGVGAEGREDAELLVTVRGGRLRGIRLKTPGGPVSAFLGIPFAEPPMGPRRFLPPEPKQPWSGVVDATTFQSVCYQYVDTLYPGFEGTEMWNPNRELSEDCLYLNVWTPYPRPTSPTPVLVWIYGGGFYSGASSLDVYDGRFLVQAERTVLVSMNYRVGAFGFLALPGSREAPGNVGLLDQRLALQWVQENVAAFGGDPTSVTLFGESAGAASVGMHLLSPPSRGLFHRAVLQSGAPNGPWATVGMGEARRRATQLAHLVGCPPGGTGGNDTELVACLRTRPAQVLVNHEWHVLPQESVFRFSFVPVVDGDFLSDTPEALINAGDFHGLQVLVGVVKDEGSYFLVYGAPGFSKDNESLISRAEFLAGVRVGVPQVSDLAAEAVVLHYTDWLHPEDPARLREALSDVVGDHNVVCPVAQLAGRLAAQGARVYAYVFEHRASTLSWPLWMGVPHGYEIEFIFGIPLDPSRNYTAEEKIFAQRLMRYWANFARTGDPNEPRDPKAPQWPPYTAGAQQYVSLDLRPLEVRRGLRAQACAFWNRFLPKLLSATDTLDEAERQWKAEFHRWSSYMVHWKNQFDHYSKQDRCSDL

[26] = biological target: T2, ATP-sensitive inward rectifier potassium channel 10 (Homo sapiens) (UniProt P78508); experiment: Inhibition of Kir4.1 (unknown origin) upto 30 uM
T2 sequence (whole entry): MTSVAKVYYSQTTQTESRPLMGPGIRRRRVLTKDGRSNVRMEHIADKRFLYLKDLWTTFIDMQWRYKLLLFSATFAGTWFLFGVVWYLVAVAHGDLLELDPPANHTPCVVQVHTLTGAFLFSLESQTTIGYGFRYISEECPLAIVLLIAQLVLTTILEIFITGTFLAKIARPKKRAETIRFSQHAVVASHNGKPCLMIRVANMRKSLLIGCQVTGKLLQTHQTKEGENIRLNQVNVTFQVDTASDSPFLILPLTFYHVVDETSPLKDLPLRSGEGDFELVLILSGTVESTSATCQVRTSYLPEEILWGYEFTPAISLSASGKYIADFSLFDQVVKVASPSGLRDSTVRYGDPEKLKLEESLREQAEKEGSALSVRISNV

[27] = Oral bioavailability in rhesus monkey at 2 mg/kg; type: ADME, organism-based, Macaca mulatta; conditions: in vivo

Cc1c([C@@H](O)CN2CCN(C[C@H](O)c3ccc4c(c3C)COC4=O)CC2)ccc2c1COC2=O [MK-7145]
Activity [1]: Non-Toxic
metabolised at 2 h, 1 µM [2]: < 1%
bioavailability [3]: 21%
Drug metabolism [4]: Metabolite_Detected
fold change (FC) (Rattus norvegicus [5]): 9.4
Drug metabolism [6]: Metabolite_Detected
IC50 (Cytochrome P450 3A4): > 50 µM
Drug metabolism [7]: 15 to 37%
inhibition (INH) [8]: Not Active
fold change (FC) (Rattus norvegicus [9]): 1.7
metabolised at 2 h, 1 µM [10]: < 1%
Vd [11]: 3.8 L/kg
fold change (FC) (Rattus norvegicus [12]): 8.6
half-life [13]: 1.1 h
fold change (FC) (Rattus norvegicus [14]): 8.6
IC50 [15]: > 30 µM
Activity (Rattus norvegicus [16]): 12.4 mmHg
metabolised at 2 h, 1 µM [17]: < 1%
fold change (FC) (Rattus norvegicus [18]): 8
Activity [19]: Non-Toxic
Activity (Rattus norvegicus [20]): 9.4 mmHg
metabolised at 2 h, 1 µM [21]: < 1%
fold change (FC) (Rattus norvegicus [22]): 1.8
half-life [23]: 5 h
metabolised at 2 h, 1 µM [24]: 15 to 37%
metabolised at 2 h, 1 µM [25]: < 1%
IC50 (Acetylcholinesterase): 9.94 µM
inhibition [26]: inactive
bioavailability [27]: 25%
